# Measurements: publication PMC3594472 (Bioorganic & medicinal chemistry letters, 2013)
# How the values were obtained:
# [1] = system: all five rat muscarinic acetylcholine receptors; experiment: Muscarinic selectivity profiling, rat receptors; type: cell-based; conditions: up to the highest concentration tested (30 µM)
# [2] = system: all five human muscarinic acetylcholine receptors; experiment: Muscarinic selectivity profiling, human receptors; type: cell-based; conditions: up to the highest concentration tested (30 µM)
# human M1 (hM1) receptor [3] = molecular target: T1, human M1 (hM1) receptor (Homo sapiens, UniProt P11229); experiment: hM1 PAM functional activity; type: cell-based; conditions: for hM1 PAM activity (in words): concentrations up to 30 µM
# T1 sequence (P11229 1-460): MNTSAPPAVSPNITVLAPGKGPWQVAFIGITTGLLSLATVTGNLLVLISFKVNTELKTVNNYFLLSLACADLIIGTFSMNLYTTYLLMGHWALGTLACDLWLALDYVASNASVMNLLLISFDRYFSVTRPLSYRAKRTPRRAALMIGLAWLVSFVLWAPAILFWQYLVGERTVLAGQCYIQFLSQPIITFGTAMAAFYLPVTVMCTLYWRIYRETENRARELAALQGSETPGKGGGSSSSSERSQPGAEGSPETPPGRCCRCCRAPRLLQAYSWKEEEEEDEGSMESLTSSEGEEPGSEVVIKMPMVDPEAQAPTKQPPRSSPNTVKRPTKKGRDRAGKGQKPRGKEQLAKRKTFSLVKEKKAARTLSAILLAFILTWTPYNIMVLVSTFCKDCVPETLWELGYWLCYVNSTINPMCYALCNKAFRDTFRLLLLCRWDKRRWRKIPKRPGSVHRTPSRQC
# In short: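 Human M1 PAM functional assay. Test compound was run at concentrations up to a top level of 30 µM. Efficacy is expressed as percent of the maximal acetylcholine response. Where hM1 EC50 is listed as >10, the figure given is the percent maximal ACh response with test compound at 30 µM. Values are mean ± standard error of the mean of at least three independent determinations, each performed in triplicate.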
# human M1 (hM1) receptor [4] = molecular target: T1, human M1 (hM1) receptor; conditions: previously reported value; ref 7b; cited from earlier work
Structure (SMILES),hM1 PAM activity (in words) (human M1 (hM1) receptor [3]),also measured
Cn1cc(-c2ccc(CN3C(=O)C4(OCCO4)c4ccccc43)c(F)c2)cn1 [Compound 3],–,selectivity across rat muscarinic receptors (M1-M5) [1]: completely selective for the M1 receptors; selectivity across human muscarinic receptors (M1-M5) [2]: completely selective for the M1 receptors
O=C1N(Cc2ccc(Br)cc2)c2ccccc2C12CCCN2 (stereo not drawn) [Compound 13],inactive,–
CN1CCCC12C(=O)N(Cc1ccc(Br)cc1)c1ccccc12 (stereo not drawn) [Compound 14],inactive,–
C[Si](C)(C)C1COC2(C1)C(=O)N(Cc1ccc(Br)cc1)c1ccccc12 (stereo not drawn) [Compound 16],inactive,–
O=C1N(Cc2ccc(Br)cc2)c2ccccc2C12CCCO2 (stereo not drawn) [Compound 17],inactive,–
CN1CCC2(C1)C(=O)N(Cc1ccc(-c3cnn(C)c3)cc1F)c1ccccc12 (stereo not drawn) [Compound 18d],–,"pEC50 (human M1 (hM1) receptor [3]; Table 1, hM1 PAM, mean ± SEM): 5.49 ± 0.10; selectivity across rat muscarinic receptors (M1-M5) [1]: completely selective for the M1 receptors; selectivity across human muscarinic receptors (M1-M5) [2]: completely selective for the M1 receptors"
Cn1cc(-c2ccc(CN3C(=O)C(=O)c4ccccc43)c(F)c2)cn1 [ML137],–,%AChmax (human M1 (hM1) receptor [4]): 65%

# Further lines, with some results ahead:
hM1 PAM activity (in words) (human M1 (hM1) receptor [3]),Structure (SMILES),also measured
lacked any PAM activity,Cn1cc(-c2ccc(CN3C(=O)C4(CCNC4)c4ccccc43)c(F)c2)cn1 (stereo not drawn) [Compound 18e],–
inactive,Cn1cc(-c2ccc(CN3C(=O)C4(CCN(c5ccccc5)C4)c4ccccc43)c(F)c2)cn1 (stereo not drawn) [Compound 19s],–
low micro-molar activity,Cn1cc(-c2ccc(CN3C(=O)C4(CCN(c5ncccn5)C4)c4ccccc43)c(F)c2)cn1 (stereo not drawn) [Compound 19t],–
eliminated PAM activity,Cc1c(-c2ccc(CN3C(=O)C4(CCN(C5CCCC5)C4)c4ccccc43)c(F)c2)cnn1C (stereo not drawn) [Compound 20c],–
inactive,Cc1nn(C)c(C)c1-c1ccc(CN2C(=O)C3(CCN(C4CCCC4)C3)c3ccccc32)c(F)c1 (stereo not drawn) [Compound 20d],–
